Results: ChEMBL document CHEMBL3399923, “Design and synthesis of new bioisosteres of spirooxindoles (MI-63/219) as anti-breast cancer agents” (Bioorg Med Chem, 2015)
Activity calls are given as the source filed them. The calls are words filed in the database; no cut-off is given here.

How the values were obtained:
MDA-MB-231 = assay: Cytotoxicity against human MDA-MB-231 cells after 48 hrs by MTT assay; assay type: functional, cell-based; conditions: MDA-MB-231, 48 h
Summary of the method: (§1)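 MTT viability screen for cytotoxicity across the breast cancer and normal kidney epithelial lines; IC50 reported in µM.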

MCF7 [1] = assay: Cytotoxicity against human MCF7 cells after 48 hrs by MTT assay; assay type: functional, cell-based; conditions: MCF7, 48 h; summary of the method: as §1
HEK293 = assay: Cytotoxicity against human HEK293 cells after 48 hrs by MTT assay; assay type: cell-based; conditions: HEK293, 48 h; summary of the method: as §1
Vero = assay: Cytotoxicity against African green monkey Vero cells after 48 hrs by MTT assay; assay type: cell-based; conditions: Chlorocebus sabaeus; summary of the method: as §1
Mus musculus [2] = assay: Antitumor activity against human MCF7 cells xenografted in nude mouse assessed as reduction in cyclin D1 protein expression at 20 mg/kg, po administered for 14 days by Western blotting analysis; assay type: functional, organism-based; design: dose 20 mg/kg
Mus musculus [3] = assay: Toxicity in nude mouse xenografted with human MCF7 cells assessed as change in body weight at 20 mg/kg, po administered for 14 days relative to vehicle-treated control; assay type: organism-based; design: dose 20 mg/kg, route oral; conditions: in vivo, 336 h
Summary of the method: (§2)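 MCF-7 xenograft tumors were induced in athymic nude mice and dosed at 20 mg/kg body weight/day for 14 days, alongside a vehicle-treated group. Tumor volume, average tumor size and body weight were tracked. Liver, lungs, spleen, uterus and kidney were examined histomorphologically against vehicle.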

MCF7 [4] = assay: Increase in p53 mRNA expression in human MCF7 cells at 2.5 to 7.5 uM by RT-PCR analysis; assay type: functional, cell-based
Summary of the method: (§3)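 p53 and MDM2 mRNA were measured by real-time quantitative PCR in vehicle- versus compound-treated MCF-7 or primary breast cancer cells. Data are the mean of three separate experiments with SEM, compared with control.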

Homo sapiens [5] = species: Homo sapiens; assay: Increase in MDM2 mRNA expression in human primary breast adenocarcinoma cells at 2.5 to 7.5 uM by RT-PCR analysis; assay type: functional; summary of the method: as §3
Homo sapiens [6] = species: Homo sapiens; assay: Increase in p21 protein expression in human primary breast adenocarcinoma cells assessed as reduction in Rb phosphorylation at 2.5 to 7.5 uM by immunoblotting analysis; assay type: functional
Summary of the method: (§4)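 Western blot of cell-cycle regulatory proteins (p21, cyclin D1, phospho-Rb) in MCF-7 or primary breast cancer cells. Densitometric quantitation is given as fold change versus control; mean with SEM, n = 3.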

MCF7 [7] = assay: Cell cycle arrest at G1/S phase in human MCF7 cells assessed as reduction in cyclin E1 mRNA expression at 2.5 to 7.5 uM after 48 hrs by RT-PCR analysis; assay type: functional, cell-based
Summary of the method: (§5)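 Real-time quantitative PCR of p21, cyclin D1, A1, B1 and E1 mRNA in treated MCF-7 cells. Mean with SEM, n = 3, compared with control.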

MCF7 [8] = assay: Cell cycle arrest in human MCF7 cells assessed as accumulation at G1 phase at 7.5 uM after 48 hrs by propidium iodide staining-based flow cytometry (reference value: 60%); assay type: functional
Summary of the method: (§6)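 Cells were exposed to 7.5µM, then stained with propidium iodide and analysed by flow cytometry for the percentage of cells in each cell-cycle phase. Mean with SEM is from three independent experiments, compared with control.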

Mus musculus [9] = assay: Toxicity in nude mouse xenografted with human MCF7 cells assessed as change in spleen at 20 mg/kg, po administered for 14 days by histomorphology relative to vehicle-treated control; assay type: organism-based; design: dose 20 mg/kg, route oral; conditions: in vivo, 336 h; summary of the method: as §2
MCF7 [10] = assay: Cell cycle arrest at G2/M phase in human MCF7 cells assessed as reduction in cyclin B1 mRNA expression at 2.5 to 7.5 uM after 48 hrs by RT-PCR analysis; assay type: functional, cell-based; summary of the method: as §5
MCF7 [11] = assay: Increase in p53 protein expression in human MCF7 cells; assay type: functional, cell-based
Mus musculus [12] = assay: Toxicity in nude mouse xenografted with human MCF7 cells assessed as change in liver at 20 mg/kg, po administered for 14 days by histomorphology relative to vehicle-treated control; assay type: organism-based; design: dose 20 mg/kg, route oral; conditions: in vivo, 336 h; summary of the method: as §2
MCF7 [13] = assay: Antitumor activity against human MCF7 cells xenografted in nude mouse assessed as reduction in tumor volume at 20 mg/kg, po administered for 14 days relative to vehicle-treated control; assay type: functional; design: scale not given: the % may be the effect or the level left; summary of the method: as §2
Mus musculus [14] = assay: Toxicity in nude mouse xenografted with human MCF7 cells assessed as change in lungs at 20 mg/kg, po administered for 14 days by histomorphology relative to vehicle-treated control; assay type: organism-based; design: dose 20 mg/kg, route oral; conditions: in vivo, 336 h; summary of the method: as §2
MCF7 [15] = assay: Increase in p21 mRNA expression in human MCF7 cells at 5 to 7.5 uM by RT-PCR analysis; assay type: functional, cell-based; summary of the method: as §5
MCF7 [16] = assay: Increase in p21 protein expression in human MCF7 cells assessed as reduction in cyclin D1 expression at 2.5 to 7.5 uM by immunoblotting analysis; assay type: functional, cell-based; summary of the method: as §4
Mus musculus [17] = assay: Antitumor activity against human MCF7 cells xenografted in nude mouse assessed as reduction in phosphorylated Rb level at 20 mg/kg, po administered for 14 days by Western blotting analysis; assay type: functional, organism-based; design: dose 20 mg/kg
MCF7 [18] = assay: Increase in MDM2 mRNA expression in human MCF7 cells at 2.5 to 7.5 uM by RT-PCR analysis; assay type: functional, cell-based; summary of the method: as §3
MCF7 [19] = assay: Cell cycle arrest at G1/S phase in human MCF7 cells assessed as reduction in cyclin D1 mRNA expression at 2.5 to 7.5 uM after 48 hrs by RT-PCR analysis; assay type: functional, cell-based; summary of the method: as §5
Homo sapiens [20] = species: Homo sapiens; assay: Increase in p21 protein expression in human primary breast adenocarcinoma cells assessed as reduction in cyclin D1 expression at 2.5 to 7.5 uM by immunoblotting analysis; assay type: functional; summary of the method: as §4
MCF7 [21] = assay: Increase in p53 […] in human MCF7 cells assessed as increase in p21 promoter activity after 18 hrs by luciferase reporter gene assay; assay type: functional, cell-based
[22] = Cell cycle arrest in human primary breast adenocarcinoma cells assessed as accumulation at G1 phase at 7.5 uM after 48 hrs by propidium iodide staining-based flow cytometry (reference value: 60%); assay type: functional; summary of the method: as §6
MCF7 [23] = assay: Increase in p21 protein expression in human MCF7 cells assessed as reduction in Rb phosphorylation at 2.5 to 7.5 uM by immunoblotting analysis; assay type: functional, cell-based; summary of the method: as §4
Homo sapiens [24] = species: Homo sapiens; assay: Increase in p53 protein expression in human primary breast adenocarcinoma cells; assay type: functional
Mus musculus [25] = assay: Antitumor activity against human MCF7 cells xenografted in nude mouse assessed as increase in p21 protein expression at 20 mg/kg, po administered for 14 days by Western blotting analysis; assay type: functional, organism-based; design: dose 20 mg/kg
MCF7 [26] = assay: Increase in MDM2 protein expression in human MCF7 cells; assay type: functional, cell-based
Mus musculus [27] = assay: Toxicity in nude mouse xenografted with human MCF7 cells assessed as change in uterus at 20 mg/kg, po administered for 14 days by histomorphology relative to vehicle-treated control; assay type: organism-based; design: dose 20 mg/kg, route oral; conditions: in vivo, 336 h; summary of the method: as §2
MCF7 [28] = assay: Increase in p21 protein expression in human MCF7 cells at 7.5 uM by immunoblotting analysis relative to control; assay type: functional; summary of the method: as §4
[29] = Increase in p21 protein expression in human primary breast adenocarcinoma cells at 7.5 uM by immunoblotting analysis relative to control; assay type: functional; summary of the method: as §4
Homo sapiens [30] = species: Homo sapiens; assay: Increase in p53 mRNA expression in human primary breast adenocarcinoma cells at 2.5 to 7.5 uM by RT-PCR analysis; assay type: functional; summary of the method: as §3
MCF7 [31] = assay: Cell cycle arrest at G1/S phase in human MCF7 cells assessed as reduction in cyclin A1 mRNA expression at 2.5 to 7.5 uM after 48 hrs by RT-PCR analysis; assay type: functional, cell-based; summary of the method: as §5
MCF7 [32] = assay: Antitumor activity against human MCF7 cells xenografted in nude mouse assessed as reduction in tumor size at 20 mg/kg, po administered for 14 days relative to vehicle-treated control; assay type: functional; design: scale not given: the % may be the effect or the level left; summary of the method: as §2
Mus musculus [33] = assay: Toxicity in nude mouse xenografted with human MCF7 cells assessed as change in kidney at 20 mg/kg, po administered for 14 days by histomorphology relative to vehicle-treated control; assay type: organism-based; design: dose 20 mg/kg, route oral; conditions: in vivo, 336 h; summary of the method: as §2
Homo sapiens [34] = species: Homo sapiens; assay: Increase in MDM2 protein expression in human primary breast adenocarcinoma cells; assay type: functional

Structure (SMILES): O=C(c1ccccc1)C1[C@H](c2ccc(O)cc2)[C@@H](c2ccccc2)NC12C(=O)Nc1ccccc12 (stereo not given in full)
- IC50 (MDA-MB-231): 37.3 µM
- IC50 (MCF7 [1]): 36.3 µM
- IC50 (HEK293): > 50 µM
- IC50 (Vero): > 50 µM

Structure (SMILES): CN(C)CCOc1ccc(C(=O)C2[C@H](c3ccccc3)[C@@H](c3ccccc3)NC23C(=O)Nc2ccc([N+](=O)[O-])cc23)cc1 (stereo not given in full)
- IC50 (MDA-MB-231): 17.8 µM
- IC50 (MCF7 [1]): 17.2 µM
- IC50 (HEK293): 24.2 µM
- IC50 (Vero): 28.8 µM

Structure (SMILES): O=C(c1ccc(OCCN2CCOCC2)cc1)C1[C@H](c2ccccc2)[C@@H](c2ccccc2)NC12C(=O)Nc1ccc([N+](=O)[O-])cc12 (stereo not given in full)
- IC50 (MDA-MB-231): > 50 µM
- IC50 (MCF7 [1]): 24.7 µM
- IC50 (HEK293): 45.4 µM
- IC50 (Vero): > 50 µM

Structure (SMILES): O=C(c1ccc(OCCN2CCCCC2)cc1)C1[C@H](c2ccccc2)[C@@H](c2ccccc2)NC12C(=O)Nc1ccc(Cl)cc12 (stereo not given in full)
- Activity (Mus musculus [2]): Active
- Activity (Mus musculus [3]): Non-toxic
- Activity (MCF7 [4]): Active
- Activity (Homo sapiens [5]): Active
- Activity (Homo sapiens [6]): Active
- Activity (MCF7 [7]): Active
- Activity (MCF7 [8]): 90%
- Activity (Mus musculus [9]): Non-toxic
- IC50 (MDA-MB-231): 3.7 µM
- Activity (MCF7 [10]): inactive
- Activity (MCF7 [11]): Active
- Activity (Mus musculus [12]): Non-toxic
- Activity (MCF7 [13]): 66%
- Activity (Mus musculus [14]): Non-toxic
- Activity (MCF7 [15]): Active
- Activity (MCF7 [16]): Active
- IC50 (MCF7 [1]): 6.5 µM
- Activity (Mus musculus [17]): Active
- Activity (MCF7 [18]): Active
- Activity (MCF7 [19]): Active
- Activity (Homo sapiens [20]): Active
- Activity (MCF7 [21]): Dose-dependent effect
- IC50 (HEK293): > 50 µM
- IC50 (Vero): > 50 µM
- Activity [22]: 90%
- Activity (MCF7 [23]): Active
- Activity (Homo sapiens [24]): Active
- Activity (Mus musculus [25]): Active
- Activity (MCF7 [26]): Active
- Activity (Mus musculus [27]): Non-toxic
- Ratio (MCF7 [28]): 2.5
- Ratio [29]: 2.5
- Activity (Homo sapiens [30]): Active
- Activity (MCF7 [31]): Active
- Activity (MCF7 [32]): 66%
- Activity (Mus musculus [33]): Non-toxic
- Activity (Homo sapiens [34]): Active

Structure (SMILES): O=C(c1ccc(OCCN2CCOCC2)cc1)C1[C@H](c2ccccc2)[C@@H](c2ccccc2)NC12C(=O)Nc1ccccc12 (stereo not given in full)
- IC50 (MDA-MB-231): > 50 µM
- IC50 (MCF7 [1]): > 50 µM
- IC50 (HEK293): > 50 µM
- IC50 (Vero): > 50 µM

Structure (SMILES): CCN(CC)CCOc1ccc(C(=O)C2[C@H](c3ccccc3)[C@@H](c3ccccc3)NC23C(=O)Nc2ccccc23)cc1 (stereo not given in full)
- IC50 (MDA-MB-231): 14.5 µM
- IC50 (MCF7 [1]): 13.4 µM
- IC50 (HEK293): 23.2 µM
- IC50 (Vero): 20.6 µM

Structure (SMILES): CCN1C(=O)C2(N[C@H](c3ccccc3)[C@@H](c3ccccc3)C2C(=O)c2ccc(OCCN3CCOCC3)cc2)c2ccccc21 (stereo not given in full)
- IC50 (MDA-MB-231): > 50 µM
- IC50 (MCF7 [1]): > 50 µM
- IC50 (HEK293): > 50 µM
- IC50 (Vero): > 50 µM

Structure (SMILES): O=C(c1ccc(OCCN2CCOCC2)cc1)C1[C@H](c2ccccc2)[C@@H](c2ccccc2)NC12C(=O)Nc1ccc(Cl)cc12 (stereo not given in full)
- IC50 (MDA-MB-231): 19.2 µM
- IC50 (MCF7 [1]): 18 µM
- IC50 (HEK293): 25.4 µM
- IC50 (Vero): 30.8 µM
